“And” between values parts separate entries of the source, which are not always exact repeats. Equal values may be shown once. The source made the active and inactive calls. The calls are words filed in the database; no cut-off is given here.
Legend:
[1] = target: Bifunctional dihydrofolate reductase-thymidylate synthase (Plasmodium falciparum K1) (UniProt P13922); assay: (§1) Inhibition of the wild-type dihydrofolate reductase (DHFR) relative to Pyr.
Summary of the method: (§2)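 Assayed at 25 °C in 50 mM TES pH 7.0, 75 mM β-mercaptoethanol, 1 mg/mL BSA, with 100 µM H2folate and 100 µM NADPH. A340 was followed. Ki was derived from IC50 = Ki(1+[S]/Km), assuming competitive inhibition.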

[2] = test system: BC; assay: Cytotoxicity against human breast cancer cells.; format: functional, cell-based
[3] = target: Bifunctional dihydrofolate reductase-thymidylate synthase (Plasmodium falciparum K1) (UniProt P13922); assay: Inhibition of the S108N mutant of dihydrofolate reductase (DHFR) relative to Pyr.; summary of the method: as §2
[4] = test system: KB; assay: Cytotoxicity against human epidermoid carcinoma KB cell.; format: functional, cell-based
[5] = test system: Bifunctional dihydrofolate reductase-thymidylate synthase (Plasmodium falciparum K1), P13922 [UNDEFINED MUTATION]; assay: Ratio of Inhibition of the S108N mutant of dihydrofolate reductase (DHFR) to inhibition of wild type dihydrofolate reductase.
Sequence of Bifunctional dihydrofolate reductase-thymidylate synthase (Plasmodium falciparum K1), P13922 [UNDEFINED MUTATION] (P13922 whole entry, looked up, stated change not applied): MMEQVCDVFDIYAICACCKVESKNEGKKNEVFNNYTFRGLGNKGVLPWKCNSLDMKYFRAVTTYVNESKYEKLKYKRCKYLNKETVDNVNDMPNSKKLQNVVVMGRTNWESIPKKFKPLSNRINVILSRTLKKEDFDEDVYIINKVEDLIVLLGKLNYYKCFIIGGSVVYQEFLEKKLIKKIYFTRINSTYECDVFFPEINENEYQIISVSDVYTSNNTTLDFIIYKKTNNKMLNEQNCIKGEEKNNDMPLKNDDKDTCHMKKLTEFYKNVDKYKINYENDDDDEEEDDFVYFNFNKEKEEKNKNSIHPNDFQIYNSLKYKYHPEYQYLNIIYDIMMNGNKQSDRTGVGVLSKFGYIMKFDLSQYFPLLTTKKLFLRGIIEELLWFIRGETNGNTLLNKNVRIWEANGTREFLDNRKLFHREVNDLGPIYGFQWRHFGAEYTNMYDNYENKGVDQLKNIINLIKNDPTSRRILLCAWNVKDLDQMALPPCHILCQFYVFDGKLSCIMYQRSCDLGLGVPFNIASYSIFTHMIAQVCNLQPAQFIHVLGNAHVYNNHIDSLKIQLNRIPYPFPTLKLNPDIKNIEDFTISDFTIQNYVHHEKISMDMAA

[6] = Safety ratio is cytotoxicity to KB cells/IC50 K1.; format: toxicity, cell-based; conditions: human, KB cells (epidermoid carcinoma); read-out: Safety ratio
Summary of the method: (§3)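 Ratio of the cytotoxicity IC50 (vero, KB or BC cells, Skehan protocol) to the antiplasmodial IC50 against K1CB1 (C59R+S108N DHFR). […] Label was added at 24 h and cultures ran a further 18-24 h. Final DMSO was 0.1%.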

[7] = Safety ratio is cytotoxicity to BC cells/IC50 TM4.; format: toxicity, cell-based; conditions: human, BC cells (breast cancer); read-out: Safety ratio
Summary of the method: (§4)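 Ratio of the cytotoxicity IC50 (KB or BC cells, Skehan protocol) to the antiplasmodial IC50 against TM4/8.2 (wild-type DHFR). […] Label was added after 24 h and cultures ran a further 18-24 h.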

[8] = test system: Plasmodium falciparum; assay: Safety ratio as cytotoxicity in vero cells relative to IC50 TM4; format: functional
[9] = test system: Plasmodium falciparum; assay: In vitro relative antiplasmodial activity (IC50) compared to Pyr against Plasmodium falciparum TM4/8.2 wild-type; format: functional
[10] = Safety ratio is cytotoxicity to vero cells/IC50 KI.; format: toxicity, cell-based; conditions: monkey, read-out: Safety ratio
Summary of the method: (§5)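 Safety ratio is the mammalian-cell cytotoxicity IC50 (vero, KB or BC cells) divided by the antiplasmodial IC50 against P. falciparum K1CB1 (C59R+S108N DHFR). Parasites were grown in human erythrocytes (1.5% suspension, 1-2% parasitemia) at 37 °C, 3% CO2, with drug dilutions at 0.1% DMSO final. After 24 h, [3H]hypoxanthine was added for a further 18-24 h. IC50 came from sigmoidal incorporation curves.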

[11] = target: Bifunctional dihydrofolate reductase-thymidylate synthase (Plasmodium falciparum K1) (UniProt P13922); assay: Inhibition of the C59R+S108N mutant of dihydrofolate reductase (DHFR) relative to Pyr.; summary of the method: as §2
[12] = target: Bifunctional dihydrofolate reductase-thymidylate synthase (Plasmodium falciparum K1, UniProt P13922); assay: Inhibition of the C59R+S108N mutant of dihydrofolate reductase (DHFR)
Sequence of Bifunctional dihydrofolate reductase-thymidylate synthase (Plasmodium falciparum K1, UniProt P13922) (P13922 whole entry): as the sequence (P13922 whole entry, looked up, stated change not applied) above
Summary of the method: (§6)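 Assay at 25 °C: 50 mM TES pH 7.0, 75 mM β-mercaptoethanol, 1 mg/mL BSA, 100 µM H2folate and 100 µM NADPH. NADPH oxidation followed at 340 nm. Ki derived from IC50 as Ki(1+[S]/Km), assuming competitive inhibition.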

[13] = test system: Bifunctional dihydrofolate reductase-thymidylate synthase (Plasmodium falciparum K1), P13922 [UNDEFINED MUTATION]; assay: Ratio of Inhibition of the C59R+S108N mutant of dihydrofolate reductase (DHFR) to inhibition of wild type dihydrofolate reductase.
[14] = test system: Plasmodium falciparum; assay: In vitro antiplasmodial activity (IC50) against Plasmodium falciparum wtTM4/8.2; format: functional, organism-based
[15] = test system: Plasmodium falciparum; assay: IC50 ratio against Plasmodium falciparum K1CB1/TM4; format: functional
[16] = Safety ratio is cytotoxicity to BC cells/IC50 K1.; format: toxicity, cell-based; conditions: human, BC cells (breast cancer); read-out: Safety ratio; summary of the method: as §3
[17] = Safety ratio is cytotoxicity to KB cells/IC50 TM4.; format: toxicity, cell-based; conditions: human, KB cells (epidermoid carcinoma); read-out: Safety ratio; summary of the method: as §4
[18] = target: Bifunctional dihydrofolate reductase-thymidylate synthase (Plasmodium falciparum K1, UniProt P13922, S108N); assay: Inhibition of the S108N mutant of dihydrofolate reductase (DHFR); summary of the method: as §6
Sequence of Bifunctional dihydrofolate reductase-thymidylate synthase (Plasmodium falciparum K1, UniProt P13922, S108N) (P13922 whole entry, looked up, stated change not applied): as above

[19] = test system: Plasmodium falciparum; assay: Relative antiplasmodial activity (IC50) compared to Pyr against Plasmodium falciparum K1CB1 DHFR double-mutant (C59R/S108N); format: functional
[20] = test system: Vero; assay: (§7) Cytotoxicity by the selective inhibition against African green monkey kidney […] (vero cells).; format: functional, cell-based; conditions: Chlorocebus sabaeus
[21] = target: T1, Dihydrofolate reductase (Homo sapiens) (UniProt P00374); assay: Cytotoxicity by selective inhibition against human dihydrofolate reductase (DHFR);NA is no inhibition
T1 sequence (whole entry): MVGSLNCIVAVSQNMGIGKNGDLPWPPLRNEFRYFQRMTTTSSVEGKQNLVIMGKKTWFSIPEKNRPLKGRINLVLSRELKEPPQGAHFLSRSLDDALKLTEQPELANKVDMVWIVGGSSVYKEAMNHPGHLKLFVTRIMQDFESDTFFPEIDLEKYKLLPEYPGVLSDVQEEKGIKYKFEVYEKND

[22] = Safety ratio is cytotoxicity to vero cells/IC50 K1.; format: toxicity, cell-based; conditions: monkey, read-out: Safety ratio; summary of the method: as §3
[23] = target: Bifunctional dihydrofolate reductase-thymidylate synthase (Plasmodium falciparum K1) (UniProt P13922); assay: Inhibition of Plasmodium falciparum wild-type dihydrofolate reductase (DHFR) relative to Pyrimethamine.
[24] = target: T2, Dihydrofolate reductase (Homo sapiens, UniProt P00374); assay: Cytotoxicity by selective inhibition against human dihydrofolate reductase (DHFR).
T2 sequence (P00374 whole entry): T1 sequence (whole entry)

[25] = test system: Vero; assay: as §7; conditions: Chlorocebus sabaeus
[26] = target: Bifunctional dihydrofolate reductase-thymidylate synthase (Plasmodium falciparum K1) (UniProt P13922); assay: as §1; summary of the method: as §2; remark: listed apart in the source
[27] = Safety ratio is cytotoxicity to BC cells/IC50 K1; format: toxicity, cell-based; conditions: human, BC cells (breast cancer); read-out: Safety ratio; summary of the method: as §5
[28] = target: Bifunctional dihydrofolate reductase-thymidylate synthase (Plasmodium falciparum K1) (UniProt P13922); assay: Inhibition of S108N mutant dihydrofolate reductase (DHFR)relative to Tmp; summary of the method: as §2
[29] = Safety ratio is cytotoxicity to vero cells/IC50 K1; format: toxicity, cell-based; conditions: monkey; summary of the method: as §3
[30] = target: Bifunctional dihydrofolate reductase-thymidylate synthase (Plasmodium falciparum K1) (UniProt P13922); assay: Inhibition of the C59R+S108N mutant of dihydrofolate reductase (DHFR)relative to Tmp; summary of the method: as §2
[31] = target: Bifunctional dihydrofolate reductase-thymidylate synthase (Plasmodium falciparum K1) (UniProt P13922); assay: Inhibition of the wild-type dihydrofolate reductase (DHFR) relative to Tmp; summary of the method: as §2
[32] = Safety ratio is cytotoxicity to vero cells/IC50 k1.; format: toxicity, cell-based; conditions: monkey, read-out: Safety ratio; summary of the method: as §3
[33] = test system: Plasmodium falciparum; assay: In vitro relative antiplasmodial activity (IC50) compared to Tmp against Plasmodium falciparum TM4/8.2 wild-type; format: functional
[34] = test system: Plasmodium falciparum; assay: Relative antiplasmodial activity (IC50) compared to Tmp against Plasmodium falciparum K1CB1 DHFR double-mutant (C59R/S108N); format: functional
[35] = Safety ratio is cytotoxicity to KB cells/IC50 K1; format: toxicity, cell-based; conditions: human, KB cells (epidermoid carcinoma); read-out: Safety ratio; summary of the method: as §5

Sequence of Bifunctional dihydrofolate reductase-thymidylate synthase (Plasmodium falciparum K1) (P13922 whole entry, looked up): as the sequence (P13922 whole entry, looked up, stated change not applied) above

CCc1nc(N)nc(N)c1-c1ccc(C(C)(C)C)cc1
Relative activity [1]: 1
IC50 [2]: 56000 nM
Relative activity [3]: 2.3
IC50 [4]: 87000 nM
Ratio [5]: 110
selectivity ratio [6]: 22
selectivity ratio [7]: 93.3
Safety ratio [8]: 172
Relative activity [9]: 7.5
selectivity ratio [10]: 26
Relative activity [11]: 2.4
Ki [12]: 127 nM
Ratio [13]: 212
IC50 [14]: 600 nM
Ratio [15]: 6.5
selectivity ratio [16]: 14.4
selectivity ratio [17]: 145
Ki [18]: 66.2 nM
Relative activity [19]: 0.1
IC50 [20]: 100000 nM

Nc1nc(N)c(-c2ccccc2)c(CCCc2ccccc2)n1
IC50 [2]: > 500000 nM
NI [21]: inactive
IC50 [4]: > 500000 nM
Ratio [5]: 1.8
selectivity ratio [6]: > 217
selectivity ratio [7]: > 2500
Safety ratio [8]: >250
Ki [12]: 2.4 nM
Ratio [13]: 4.8
IC50 [14]: 200 nM
selectivity ratio [22]: > 22
Ratio [15]: 11.5
selectivity ratio [16]: > 217
selectivity ratio [17]: > 2500
Ki [18]: 0.9 nM
Relative activity [23]: 0.9
IC50 [20]: > 50000 nM

CCCCCCc1nc(N)nc(N)c1-c1ccccc1
IC50 [2]: 268000 nM
IC50 [4]: 113000 nM
Ratio [5]: 4
selectivity ratio [6]: 87
selectivity ratio [7]: 4470
Safety ratio [8]: 857
Ki [24]: 15000 nM
Ki [12]: 0.7 nM
Ratio [13]: 2.3
IC50 [14]: 60 nM
selectivity ratio [22]: 41
Ratio [15]: 21.7
selectivity ratio [16]: 206
IC50 [25]: 55000 nM
selectivity ratio [17]: 1880
Ki [18]: 1.2 nM
Relative activity [23]: 0.5

CCc1nc(N)nc(N)c1-c1ccc(Br)cc1
Relative activity [1]: 0.5
Ratio [5]: 105
Relative activity [9]: 0.6
Relative activity [11]: 0.8
Ki [12]: 44.3 nM
Ratio [13]: 148
IC50 [14]: 50 nM
Ratio [15]: 500
Relative activity [26]: 1.1
Ki [18]: 31.5 nM
Relative activity [19]: 0.8

COc1ccc(CCCc2nc(N)nc(N)c2-c2cccc(Cl)c2)cc1
IC50 [2]: > 500000 nM
IC50 [4]: 15000 nM
Ratio [5]: 1.8
Ki [24]: > 5000 nM
Ki [12]: 6 nM
Ratio [13]: 2.7
IC50 [14]: 400 nM
Ratio [15]: 6.8
Ki [18]: 4 nM
Relative activity [23]: 3.7
IC50 [20]: 3000 nM

CCCOc1cc(Cc2cnc(N)nc2N)ccc1OCc1cc(OC)c(OC)c(OC)c1
IC50 [2]: 56000 nM
NI [21]: inactive
IC50 [4]: 180000 nM
IC50 [20]: 13000 nM

Nc1nc(N)c(-c2cccc(Cl)c2)c(CCOCCCOc2ccccc2)n1
IC50 [2]: 6100 nM
selectivity ratio [27]: 1.8
IC50 [4]: 8100 nM
Ratio [5]: 4.5
selectivity ratio [6]: 2.5
selectivity ratio [7]: 15
Safety ratio [8]: 38
Ki [12]: 1.9 nM
Ratio [13]: 4.7
IC50 [14]: 400 nM
selectivity ratio [22]: 4.5
Ratio [15]: 8.3
selectivity ratio [17]: 20
Ki [18]: 1.8 nM
Relative activity [23]: 0.7
IC50 [20]: 15000 nM

Nc1ncc(Cc2ccc(OCCCOc3cc(Cl)c(Cl)cc3Cl)cc2)c(N)n1
Relative activity [28]: 0.2
IC50 [2]: > 50000 nM
IC50 [4]: > 50000 nM
Ratio [5]: 26.1
selectivity ratio [29]: 13
Safety ratio [8]: 15 and >17
Ki [12]: 39.1 nM
Ratio [13]: 43.4
IC50 [14]: 3000 nM
Relative activity [30]: 0.2
Relative activity [31]: 0.09
selectivity ratio [32]: 13
Ratio [15]: 1.2
Ki [18]: 23.5 nM
IC50 [20]: 45000 nM

COc1cc(Cc2cnc(N)nc2N)ccc1OCc1cc(OC)c(OC)c(OC)c1
Relative activity [33]: 0.04
Ki [12]: 8.7 nM
IC50 [14]: 300 nM
Relative activity [34]: 0.2
Ratio [15]: 92.7
Ki [18]: 6.2 nM

CCOc1cc(Cc2cnc(N)nc2N)ccc1OCc1cc(OC)c(OC)c(OC)c1
IC50 [2]: 139000 nM
NI [21]: inactive
IC50 [4]: 102000 nM
IC50 [20]: 34000 nM

COc1cc(Cc2cnc(N)nc2N)ccc1OCCCc1ccccc1
Relative activity [28]: 0.2
IC50 [2]: 32000 nM
selectivity ratio [27]: 2.7
IC50 [4]: 72000 nM
Ratio [5]: 14.8
selectivity ratio [7]: 11
Safety ratio [8]: 67
Ki [12]: 44.2 nM
Ratio [13]: 24.5
IC50 [14]: 3000 nM
Relative activity [30]: 0.2
selectivity ratio [35]: 6
Relative activity [31]: 0.2
selectivity ratio [22]: 17
Ratio [15]: 3.9
selectivity ratio [17]: 24
Ki [18]: 26.6 nM
IC50 [20]: 200000 nM
